{"source": "paper PMC9197538", "about": "(CPT: Pharmacometrics & Systems Pharmacology, 2022)", "key": {"[1]": {"details": "single oral dose radiolabeled mobocertinib 160 mg; cited from earlier work"}, "[2]": {"format": "in vivo, human", "procedure,_shortened": "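Joint semi-mechanistic fit of plasma data for the parent and two active metabolites, from healthy-volunteer single doses (20–160 mg) and patient q.d. dosing. Parent: two compartments, three absorption transit compartments. Metabolites: two and one compartments. An enzyme compartment's production follows Emax/EC50 on the molar sum, assuming equal molar potency. IIV is exponential, log-normal. BLOQ handled by modified M6.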"}, "[3]": {"details": "no reference given; cited from earlier work"}, "[4]": {"details": "cited from earlier work"}, "[5]": {"details": "after single‐dose administration; cited from earlier work"}, "[6]": {"system": "EGFRex20ins‐positive mNSCLC", "details": "160 mg q.d., cited from earlier work"}, "[7]": {"details": "low‐fat or high‐fat meal compared with fasting; cited from earlier work"}, "[8]": {"system": "CYP3A", "details": "cited from earlier work"}, "[9]": {"assay": "Model-based simulations of exposure", "set-up": "species or system human", "details": "age 18–86 years, race, sex, body weight 37.3–132 kg, mild‐to‐moderate renal impairment, mild‐to‐moderate hepatic impairment"}, "[10]": {"details": "final population PK model, untransformed parameter"}, "[11]": {"details": "platinum‐pretreated patients with EGFRex20ins‐positive mNSCLC"}}}
{"smiles": "C=CC(=O)Nc1cc(Nc2ncc(C(=O)OC(C)C)c(-c3cn(C)c4ccccc34)n2)c(OC)cc1N(C)CCN(C)C", "note": "[mobocertinib]", "values": [{"measurement": "dose recovered in feces", "setting": "[1]", "value": "~ 76%"}, {"measurement": "dose recovered in urine", "setting": "[1]", "value": 4, "unit": "%"}, {"measurement": "percentage of administered dose recovered in feces as this moiety", "setting": "[1]", "value": "~ 6%"}, {"measurement": "percentage of administered dose recovered in urine as this moiety", "setting": "[1]", "value": "~ 1%"}, {"measurement": "IIV CL/F", "setting": "[2]; [10]", "value": 49.6, "unit": "%"}, {"measurement": "IIV Ka (interindividual variability)", "setting": "[2]; [10]", "value": 45.7, "unit": "%"}, {"measurement": "IIV Vc/F", "setting": "[2]; [10]", "value": 48.7, "unit": "%"}, {"measurement": "Ka, absorption rate constant", "setting": "[2]; [10]", "value": 2.12, "unit": "h⁻¹"}, {"measurement": "Residual variability, additive error on log scale", "setting": "[2]; [10]", "value": 41.4, "unit": "%"}, {"measurement": "Kenz, rate constant for enzyme synthesis/degradation", "setting": "[2]; final population PK model, enzyme (auto-induction) compartment", "value": 0.00392, "unit": "h⁻¹"}, {"measurement": "Emax, maximal induction effect", "setting": "[2]; final population PK model, enzyme compartment, molar sum of the three moieties", "value": 0.781}, {"measurement": "Vd/F", "setting": "[2]; human, plasma, oral, Vss/F, apparent volume of distribution at steady state, geometric mean (%CV 38%), derived from the final population PK model", "value": 3510, "unit": "L"}, {"measurement": "Biopharmaceutics Classification System class", "setting": "[3]", "value": "Class 1"}, {"measurement": "permeability", "setting": "[3]", "value": "high permeability"}, {"measurement": "solubility", "setting": "[3]", "value": "highly soluble"}, {"measurement": "decrease of molar sum AUC0–∞", "setting": "[4]; co‐administration with strong CYP3A inducer rifampin", "value": 95, "unit": "%"}, {"measurement": "increase of molar sum AUC0–∞ of mobocertinib, AP32960, and AP32914", "setting": "[4]; co‐administration with strong CYP3A inhibitor itraconazole", "value": 527, "unit": "%"}, {"measurement": "mean half‐life", "setting": "[5]", "value": 20, "unit": "h"}, {"measurement": "median duration of response per IRC", "setting": "[6]", "value": 17.5, "unit": "months"}, {"measurement": "median overall survival", "setting": "[6]", "value": 24.0, "unit": "months"}, {"measurement": "confirmed objective response rate (ORR) per independent review committee (IRC)", "setting": "[6]; [11]", "value": 28, "unit": "%"}, {"measurement": "confirmed objective response rate (ORR) per investigators", "setting": "[6]; [11]", "value": 35, "unit": "%"}, {"measurement": "food effect on molar sum AUC", "setting": "[7]", "value": "no clinically meaningful differences"}, {"measurement": "CYP3A substrate and inducer status (in vitro)", "setting": "[8]", "value": "both substrates and inducers of CYP3A"}, {"measurement": "CYP3A inhibition and induction (in vitro)", "setting": "[8]; ref data on file, Takeda Development Center Americas", "value": "inhibitors and inducers of CYP3A"}, {"measurement": "effect of covariates on mobocertinib PK", "setting": "[9]", "value": "No clinically meaningful differences"}]}
